The results in this text go back to ChEMBL document CHEMBL3297742, “Tetrahydronaphthyridine and dihydronaphthyridinone ethers as positive allosteric modulators of the metabotropic glutamate receptor 5 (mGlu₅)” (J Med Chem, 2014).

A short description of data set [1]: Kinetic solubility of the compound in buffer at pH 7.4. It is filed as physicochemical. Put shortly: (§1)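 Kinetic aqueous solubility measured in buffers at pH 2, 4 and 7.4.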
Data set [2] addresses Metabotropic glutamate receptor 2 (Rattus norvegicus, UniProt P31421). In words: Positive allosteric modulator activity at rat mGlu2 receptor expressed in HEK293 cells assessed as glutamate-induced GIRK channel-mediated thallium flux treated 140s prior to gluatamate challenge by fluorescence analysis. Type of data set: cell-based. Put shortly:
(§2)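 HEK293-GIRK cells expressing rat mGlu2, 3, 4, 6, 7 or 8, 15000 cells/well. Vehicle or 10 µM compound added, then 140 s later a glutamate CRC (L-AP4 for mGlu7) in thallium buffer (12 mM thallium sulfate, 10 mM HEPES). Thallium flux through GIRK read by fluorescence.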

Data set [3] is described as follows: Kinetic solubility of the compound in buffer at pH 2. It is filed as physicochemical. In outline: as §1
The nature of data set [4]: Tmax in Sprague-Dawley rat at 10 mg/kg, po. Type of data set: ADME, organism-based. Conditions: in vivo. Also on record: dose 10 mg/kg, route oral.
The target of data set [5] is Cytochrome P450 2D6 (Homo sapiens, UniProt P10635). In words: Inhibition of CYP2D6 in human liver microsomes. It is filed as ADME. In outline:
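CYP1A2, 2C9, 2D6 and 3A4 inhibition measured together in a cocktail assay with human liver microsomes and known probe substrates; IC50 determined.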

The nature of data set [6]: Kinetic solubility of the compound in buffer at pH 4. Type of data set: physicochemical. In outline: as §1
Data set [7] in a line: Cmax in Sprague-Dawley rat at 10 mg/kg, po. The note with it: in vivo. Type of data set: ADME, organism-based. Also on record: dose 10 mg/kg, route oral.
Data set [8] relates to Rattus norvegicus. In words: Toxicity in Sprague-Dawley rat assessed as autonomic nervous system deficit at 100 mg/kg, po measured up to 4 hrs by irwin neurological test. On the set-up: dose 100 mg/kg, route oral. The note with it: in vivo. It is filed as organism-based. Put shortly: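 Male Sprague–Dawley rats (250–300 g) scored at baseline, then given vehicle (20% HP-β-CD) or 100 mg/kg po (n = 6 each). Modified Irwin battery repeated at 30 min, 1 h and 4 h; each end point scored 0, 1 or 2; significance taken at p ≤ 0.05.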

For data set [9], the target named is Metabotropic glutamate receptor 8 (Rattus norvegicus, UniProt P70579). The experiment in a line: Positive allosteric modulator activity at rat mGlu8 receptor expressed in HEK293 cells assessed as glutamate-induced GIRK channel-mediated thallium flux treated 140s prior to glutamate challenge by fluorescence analysis. Type of data set: cell-based. Put shortly:
as §2

A short description of data set [10]: Half life in rat at 1 mg/kg, iv and 10 mg/kg, po. The note with it: in vivo. It is filed as ADME, organism-based. In outline: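 Rat pharmacokinetics with 1 mg/kg IV and 10 mg/kg PO dosing; oral arm given in 0.5% methyl cellulose (1 mg/mL, noncrossover) to male Sprague–Dawley rats.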
Data set [11] concerns the target Metabotropic glutamate receptor 5 (Rattus norvegicus, UniProt P31424). In words: Positive allosteric modulator activity at rat mGlu5 receptor expressed in HEK293 cells assessed as potentiation of glutamate-induced calcium mobilization by fluorescence assay. Conditions: read-out: EC50. Type of data set: functional, cell-based. Put shortly: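 HEK293 cells stably expressing rat mGlu5, 15000 cells/well, grown overnight, loaded with 1 µM Fluo-4AM for 50 min at 37 °C in HBSS/20 mM HEPES/2.5 mM probenecid pH 7.4. Compound added, then an EC20 of glutamate 140 s later and an EC80 90–120 s after that. Fluorescence over basal normalized to maximal glutamate response (100 µM glutamate); compound at up to 30 µM; ≥3 independent determinations.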

Data set [12] has as its system Rattus norvegicus. The experiment in a line: AUC (0 to 24 hrs) in Sprague-Dawley rat plasma at 10 mg/kg, po. Conditions: in vivo. It is filed as ADME, organism-based. Also on record: time < 24 hr, dose 10 mg/kg, route oral.

The structures appear in SMILES notation.

Sequence of Metabotropic glutamate receptor 2 (P31421 whole entry): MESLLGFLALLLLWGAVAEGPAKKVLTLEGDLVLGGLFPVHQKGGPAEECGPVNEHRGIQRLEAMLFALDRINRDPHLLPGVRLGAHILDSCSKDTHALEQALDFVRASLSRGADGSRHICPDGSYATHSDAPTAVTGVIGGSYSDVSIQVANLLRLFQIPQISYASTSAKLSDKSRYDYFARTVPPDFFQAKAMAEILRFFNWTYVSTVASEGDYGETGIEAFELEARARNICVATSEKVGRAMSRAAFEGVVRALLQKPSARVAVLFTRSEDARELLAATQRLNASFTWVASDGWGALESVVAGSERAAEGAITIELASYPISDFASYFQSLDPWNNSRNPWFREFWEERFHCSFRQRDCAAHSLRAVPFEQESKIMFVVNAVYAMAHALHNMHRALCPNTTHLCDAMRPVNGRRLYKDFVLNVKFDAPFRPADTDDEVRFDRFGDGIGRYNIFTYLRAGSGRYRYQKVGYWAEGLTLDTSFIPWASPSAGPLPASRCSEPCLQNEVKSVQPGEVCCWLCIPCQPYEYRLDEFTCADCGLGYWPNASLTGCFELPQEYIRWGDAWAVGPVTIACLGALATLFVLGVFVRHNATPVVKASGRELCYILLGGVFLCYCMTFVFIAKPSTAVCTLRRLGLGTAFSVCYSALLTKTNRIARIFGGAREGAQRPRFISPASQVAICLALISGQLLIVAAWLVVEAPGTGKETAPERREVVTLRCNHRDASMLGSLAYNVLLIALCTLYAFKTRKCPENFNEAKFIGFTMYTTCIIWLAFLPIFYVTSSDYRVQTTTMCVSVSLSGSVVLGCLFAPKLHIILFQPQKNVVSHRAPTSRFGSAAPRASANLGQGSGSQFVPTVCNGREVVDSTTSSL
Sequence of Metabotropic glutamate receptor 5 (P31424 whole entry): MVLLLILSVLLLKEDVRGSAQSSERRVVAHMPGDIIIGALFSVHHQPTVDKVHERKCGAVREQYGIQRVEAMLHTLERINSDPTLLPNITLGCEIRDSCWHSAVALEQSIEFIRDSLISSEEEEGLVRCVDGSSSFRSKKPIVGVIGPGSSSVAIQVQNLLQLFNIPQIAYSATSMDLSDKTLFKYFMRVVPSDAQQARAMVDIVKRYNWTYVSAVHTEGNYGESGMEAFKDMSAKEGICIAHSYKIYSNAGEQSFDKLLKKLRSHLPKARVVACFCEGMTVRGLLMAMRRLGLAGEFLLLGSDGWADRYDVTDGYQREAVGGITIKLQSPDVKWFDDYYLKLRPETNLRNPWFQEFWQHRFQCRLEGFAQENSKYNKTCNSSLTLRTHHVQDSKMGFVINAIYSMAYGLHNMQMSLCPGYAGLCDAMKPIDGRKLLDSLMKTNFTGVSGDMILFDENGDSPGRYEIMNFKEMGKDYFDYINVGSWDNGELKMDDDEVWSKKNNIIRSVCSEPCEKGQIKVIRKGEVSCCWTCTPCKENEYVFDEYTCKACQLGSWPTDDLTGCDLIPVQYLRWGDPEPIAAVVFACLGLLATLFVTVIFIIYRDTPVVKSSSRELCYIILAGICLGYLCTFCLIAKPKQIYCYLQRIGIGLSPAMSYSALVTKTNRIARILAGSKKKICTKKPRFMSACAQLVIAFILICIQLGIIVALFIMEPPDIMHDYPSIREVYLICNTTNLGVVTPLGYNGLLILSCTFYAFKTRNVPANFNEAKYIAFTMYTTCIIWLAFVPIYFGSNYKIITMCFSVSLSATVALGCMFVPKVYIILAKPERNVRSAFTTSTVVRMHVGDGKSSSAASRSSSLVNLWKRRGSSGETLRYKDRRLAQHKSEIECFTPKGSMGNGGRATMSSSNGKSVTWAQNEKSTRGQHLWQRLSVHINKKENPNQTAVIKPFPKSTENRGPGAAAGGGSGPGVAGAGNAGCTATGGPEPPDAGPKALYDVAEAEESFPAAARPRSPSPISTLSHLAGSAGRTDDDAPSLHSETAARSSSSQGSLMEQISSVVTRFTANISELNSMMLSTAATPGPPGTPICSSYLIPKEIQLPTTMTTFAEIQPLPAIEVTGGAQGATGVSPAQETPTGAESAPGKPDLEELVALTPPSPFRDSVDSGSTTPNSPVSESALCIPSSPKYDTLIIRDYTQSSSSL
Sequence of Metabotropic glutamate receptor 8 (P70579 whole entry): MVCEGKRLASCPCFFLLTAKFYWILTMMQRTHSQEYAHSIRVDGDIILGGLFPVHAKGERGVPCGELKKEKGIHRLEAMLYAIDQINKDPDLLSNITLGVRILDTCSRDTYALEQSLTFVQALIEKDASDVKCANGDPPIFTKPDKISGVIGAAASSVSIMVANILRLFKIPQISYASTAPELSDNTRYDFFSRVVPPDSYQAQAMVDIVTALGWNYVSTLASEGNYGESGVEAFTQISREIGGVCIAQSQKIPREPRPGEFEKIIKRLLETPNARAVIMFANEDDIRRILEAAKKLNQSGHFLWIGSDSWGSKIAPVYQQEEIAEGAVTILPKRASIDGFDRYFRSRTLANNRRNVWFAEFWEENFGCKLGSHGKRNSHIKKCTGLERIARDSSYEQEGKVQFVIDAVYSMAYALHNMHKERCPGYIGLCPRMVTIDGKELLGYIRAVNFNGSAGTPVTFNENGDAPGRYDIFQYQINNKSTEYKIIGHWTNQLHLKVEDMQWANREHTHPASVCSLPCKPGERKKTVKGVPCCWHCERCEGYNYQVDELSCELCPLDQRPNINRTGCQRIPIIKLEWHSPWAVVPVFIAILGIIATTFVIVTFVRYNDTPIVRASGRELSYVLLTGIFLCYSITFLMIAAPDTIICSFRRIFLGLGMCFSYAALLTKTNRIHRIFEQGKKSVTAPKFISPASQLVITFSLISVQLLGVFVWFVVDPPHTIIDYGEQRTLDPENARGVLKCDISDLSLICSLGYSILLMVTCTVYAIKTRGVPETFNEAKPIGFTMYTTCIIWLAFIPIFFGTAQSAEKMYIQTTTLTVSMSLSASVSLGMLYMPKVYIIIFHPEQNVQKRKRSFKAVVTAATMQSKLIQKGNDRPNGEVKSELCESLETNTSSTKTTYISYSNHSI
Sequence of Cytochrome P450 2D6 (P10635 whole entry): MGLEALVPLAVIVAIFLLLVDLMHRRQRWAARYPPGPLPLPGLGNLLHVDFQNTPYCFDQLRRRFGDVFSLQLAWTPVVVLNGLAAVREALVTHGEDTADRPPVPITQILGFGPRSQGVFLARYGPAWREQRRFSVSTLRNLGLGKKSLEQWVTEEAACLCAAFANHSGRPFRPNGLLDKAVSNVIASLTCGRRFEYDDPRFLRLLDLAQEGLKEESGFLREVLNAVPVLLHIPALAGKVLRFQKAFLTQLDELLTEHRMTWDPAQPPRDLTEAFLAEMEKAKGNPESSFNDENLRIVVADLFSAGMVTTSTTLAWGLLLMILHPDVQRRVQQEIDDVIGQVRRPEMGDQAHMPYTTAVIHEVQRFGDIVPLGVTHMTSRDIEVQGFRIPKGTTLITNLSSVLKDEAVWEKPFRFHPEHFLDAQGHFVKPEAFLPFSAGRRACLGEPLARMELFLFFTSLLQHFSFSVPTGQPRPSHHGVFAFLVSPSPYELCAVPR

For the compound `O=C1NCCc2nc(OCc3cccc(F)c3)ccc21`, the Kinetic_solubility in data set [1] came to 28 µM; in data set [3], 38 µM; in data set [6], 29 µM. Besides, the EC50 was above 10 µM in data set [2], above 10 µM in [9] and 0.225 µM in data set [11]. The time to peak (Tmax) in [4] is 30 min. Moreover, the IC50 in data set [5] is above 30 µM. This compound returned a Cmax in [7] of 3.36 µM. Moreover, the Activity entry in [8] is reported as “Non-toxic”. This compound showed a half-life in [10] of 18 min. In data set [12], this compound came in with an exposure (AUC) of 6.2 µM·h.
